Measured values taken from ChEMBL document CHEMBL3621129, “Investigation on the ZBG-functionality of phenyl-4-yl-acrylohydroxamic acid derivatives as histone deacetylase inhibitors” (Bioorg Med Chem Lett, 2015).

Tests used:
[1] = tested on: IGROV-1/Pt1 (Homo sapiens); test: Growth inhibition of human IGROV1/Pt1 cells after 72 hrs; conditions: IGROV-1/Pt1, 72 h
Histone deacetylase 2 = Histone deacetylase 2 (Homo sapiens, UniProt Q92769); test: Inhibition of human HDAC2 after 40 mins by fluorescence analysis
Chain of Histone deacetylase 2 (Q92769 whole entry): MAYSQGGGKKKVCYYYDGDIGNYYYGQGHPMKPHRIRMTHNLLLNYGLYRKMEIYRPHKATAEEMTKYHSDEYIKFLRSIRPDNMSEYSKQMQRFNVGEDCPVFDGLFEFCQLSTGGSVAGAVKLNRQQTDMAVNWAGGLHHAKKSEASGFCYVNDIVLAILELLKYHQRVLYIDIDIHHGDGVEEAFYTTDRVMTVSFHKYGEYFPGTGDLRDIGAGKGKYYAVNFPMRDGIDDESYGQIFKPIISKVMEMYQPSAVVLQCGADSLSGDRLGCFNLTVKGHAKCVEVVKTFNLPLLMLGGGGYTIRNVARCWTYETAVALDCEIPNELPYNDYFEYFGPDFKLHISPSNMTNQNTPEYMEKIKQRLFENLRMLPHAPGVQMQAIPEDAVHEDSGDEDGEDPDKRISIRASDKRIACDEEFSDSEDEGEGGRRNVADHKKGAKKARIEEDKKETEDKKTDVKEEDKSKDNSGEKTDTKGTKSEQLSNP

cells [2] = assay type: functional, cell-based; conditions: Homo sapiens, NB-4, 72 h
cells [3] = assay type: functional, cell-based; conditions: Homo sapiens, NCI-H460, 72 h
HCT-116 = test: cells; assay type: functional, cell-based; conditions: Homo sapiens, HCT-116, 72 h
IGROV-1 = test: Growth inhibition of human IGROV1 cells after 72 hrs; assay type: functional, cell-based; conditions: IGROV-1, 72 h
In short: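 Cells exposed to compound for 72 h. Growth inhibition read by cell counting. IC50 (concentration giving 50% inhibition of cell growth) taken from dose–response curves. Values are means ± SD of three independent experiments.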

[4] = biological target: T1, Protein deacetylase HDAC6 (Homo sapiens, UniProt Q9UBN7); test: Inhibition of HDAC6 (unknown origin)
T1 sequence (Q9UBN7 whole entry): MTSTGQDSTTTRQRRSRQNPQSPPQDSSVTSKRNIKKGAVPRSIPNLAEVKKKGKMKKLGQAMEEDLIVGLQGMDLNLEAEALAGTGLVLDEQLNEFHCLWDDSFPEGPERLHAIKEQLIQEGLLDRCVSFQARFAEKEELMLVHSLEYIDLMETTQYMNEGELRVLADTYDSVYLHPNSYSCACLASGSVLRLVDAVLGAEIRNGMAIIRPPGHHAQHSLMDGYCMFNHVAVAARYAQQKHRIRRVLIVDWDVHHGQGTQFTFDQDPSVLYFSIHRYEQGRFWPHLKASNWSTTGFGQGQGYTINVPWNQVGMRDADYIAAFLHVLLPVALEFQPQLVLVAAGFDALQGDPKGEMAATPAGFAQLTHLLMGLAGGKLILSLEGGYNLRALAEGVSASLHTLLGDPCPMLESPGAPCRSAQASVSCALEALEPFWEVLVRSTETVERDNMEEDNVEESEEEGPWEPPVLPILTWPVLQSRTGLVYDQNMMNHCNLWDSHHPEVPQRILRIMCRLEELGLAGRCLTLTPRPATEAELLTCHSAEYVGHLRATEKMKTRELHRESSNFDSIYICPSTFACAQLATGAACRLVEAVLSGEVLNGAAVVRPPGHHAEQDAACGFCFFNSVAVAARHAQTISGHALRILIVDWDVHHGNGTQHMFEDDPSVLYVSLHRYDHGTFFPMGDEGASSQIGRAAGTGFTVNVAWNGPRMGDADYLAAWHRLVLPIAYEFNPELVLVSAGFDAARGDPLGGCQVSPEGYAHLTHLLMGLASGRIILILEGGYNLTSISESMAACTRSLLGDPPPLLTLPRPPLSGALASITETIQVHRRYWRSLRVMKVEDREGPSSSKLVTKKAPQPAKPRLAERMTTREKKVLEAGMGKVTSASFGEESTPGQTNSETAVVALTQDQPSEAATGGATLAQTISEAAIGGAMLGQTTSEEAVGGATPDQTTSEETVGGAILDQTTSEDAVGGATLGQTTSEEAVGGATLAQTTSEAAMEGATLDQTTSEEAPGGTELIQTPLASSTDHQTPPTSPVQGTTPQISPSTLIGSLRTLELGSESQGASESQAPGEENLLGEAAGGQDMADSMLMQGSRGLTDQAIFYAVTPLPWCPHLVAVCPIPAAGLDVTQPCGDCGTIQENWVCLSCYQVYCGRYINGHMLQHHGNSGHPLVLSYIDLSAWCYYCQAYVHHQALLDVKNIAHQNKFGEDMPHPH

Histone deacetylase 1 = Histone deacetylase 1 (Homo sapiens, UniProt Q13547); test: Inhibition of HDAC1 (unknown origin)
Chain of Histone deacetylase 1 (Q13547 whole entry): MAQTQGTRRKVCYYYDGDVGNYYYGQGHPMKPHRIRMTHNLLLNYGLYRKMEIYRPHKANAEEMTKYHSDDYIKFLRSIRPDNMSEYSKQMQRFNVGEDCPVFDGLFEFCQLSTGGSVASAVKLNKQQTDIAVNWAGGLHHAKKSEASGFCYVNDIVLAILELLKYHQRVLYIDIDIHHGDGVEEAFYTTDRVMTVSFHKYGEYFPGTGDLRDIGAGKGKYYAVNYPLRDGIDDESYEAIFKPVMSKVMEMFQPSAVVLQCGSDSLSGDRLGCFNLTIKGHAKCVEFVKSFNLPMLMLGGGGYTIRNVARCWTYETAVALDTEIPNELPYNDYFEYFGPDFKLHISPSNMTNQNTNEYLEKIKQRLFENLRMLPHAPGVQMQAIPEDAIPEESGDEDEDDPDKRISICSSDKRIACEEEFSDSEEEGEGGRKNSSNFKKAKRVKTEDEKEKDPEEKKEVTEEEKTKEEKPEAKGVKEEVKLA

O=C1/C(=C/c2ccc(-c3ccccc3)cc2)CCN1O
IC50 [1]: > 60 µM
IC50 (Histone deacetylase 2): > 5 µM
IC50 (cells [2]): > 20 µM
IC50 (cells [3]): > 20 µM
IC50 (HCT-116): > 20 µM
IC50 (IGROV-1): > 60 µM

O=C(NO)N/C=C/c1ccc(-c2ccccc2)cc1
IC50 [1]: 6.7 µM
IC50 [4]: 1050 nM
IC50 (Histone deacetylase 2): 1.05 µM
IC50 (Histone deacetylase 1): 1310 nM
IC50 (cells [2]): 1.96 µM
IC50 (cells [3]): 9.5 µM
IC50 (HCT-116): 4 µM
IC50 (IGROV-1): 3.5 µM

O=C(N/C=C/c1ccc(-c2ccccc2)cc1)NOCc1ccccc1
IC50 [1]: > 50 µM
IC50 (Histone deacetylase 2): > 5 µM
IC50 (cells [2]): > 20 µM
IC50 (cells [3]): > 20 µM
IC50 (HCT-116): 40 µM
IC50 (IGROV-1): 40 µM

O=C(O)/C=C/c1ccc(-c2ccccc2)cc1
IC50 (Histone deacetylase 2): > 5 µM
IC50 (cells [2]): > 10 µM
IC50 (cells [3]): > 20 µM
IC50 (HCT-116): > 20 µM

O=C(CCCCCCC(=O)Nc1ccccc1)NO [VORINOSTAT]
IC50 [1]: 2.2 µM

CC(=O)SCC(=O)/C=C/c1ccc(-c2ccccc2)cc1
IC50 [1]: 18.7 µM
IC50 (Histone deacetylase 2): > 5 µM
IC50 (cells [2]): > 20 µM
IC50 (cells [3]): > 20 µM
IC50 (HCT-116): 14 µM
IC50 (IGROV-1): 26.4 µM

N#CSC/C=C/c1ccc(-c2ccccc2)cc1
IC50 [1]: 58.1 µM
IC50 (Histone deacetylase 2): > 5 µM
IC50 (cells [2]): > 20 µM
IC50 (cells [3]): 9.4 µM
IC50 (HCT-116): 12.6 µM
IC50 (IGROV-1): 3.8 µM

O=C(/C=C/c1ccc(-c2ccccc2)cc1)NO
IC50 [1]: 4 µM
IC50 (cells [2]): 0.9 µM
IC50 (cells [3]): 5.4 µM

NNC(=O)/C=C/c1ccc(-c2ccccc2)cc1
IC50 [1]: 25.1 µM
IC50 (Histone deacetylase 2): > 5 µM
IC50 (cells [2]): 7.1 µM
IC50 (cells [3]): > 20 µM
IC50 (HCT-116): 11.9 µM
IC50 (IGROV-1): 7.6 µM

NNC(=O)N/C=C/c1ccc(-c2ccccc2)cc1
IC50 [1]: 26.7 µM
IC50 (Histone deacetylase 2): > 5 µM
IC50 (cells [2]): 9.8 µM
IC50 (cells [3]): > 20 µM
IC50 (HCT-116): 16.4 µM
IC50 (IGROV-1): 14.5 µM
